From ChEMBL document CHEMBL1144102, “New cytotoxic polyacetylenes from the marine sponge Petrosia” (1999)
Converted amounts (≈) assume the structure as drawn.

Experiments:
Assay type in all cases: functional
A549 = assay: Cytotoxicity against human A549 cells by MTT assay; settings: read-out: ED50 (the source's name)
SK-OV-3 = assay: Cytotoxicity against human SKOV3 cells by MTT assay; settings: read-out: ED50 (the source's name)
SK-MEL-2 = assay: Cytotoxicity against human SK-MEL-2 cells by MTT assay; settings: read-out: ED50 (the source's name)
XF498 = assay: Cytotoxicity against human XF498 cells by MTT assay; settings: read-out: ED50 (the source's name)
HCT-15 = assay: Cytotoxicity against human HCT-15 cells by MTT assay; settings: read-out: ED50 (the source's name)
Simian virus 40 [1] = assay: Antiviral activity against SV40 virus assessed as inhibition of DNA replication at 125 uM; settings: Betapolyomavirus macacae
Summary of the method: (§1)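 Cell-free SV40 origin DNA replication: mixtures contained 40 mM creatine phosphate-di-Tris (pH 7.7), creatine kinase, 7 mM MgCl2, 0.5 mM DTT, 4 mM ATP, 200 µM UTP/GTP/CTP, 100 µM dATP/dGTP/dCTP, 25 µM [3H]dTTP, SV40 T-Ag, SV40 origin plasmid (pUC) and replication proteins. Incubated 90 min at 37 °C, then acid-insoluble radioactivity counted.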

Simian virus 40 [2] = assay: Antiviral activity against SV40 virus assessed as inhibition of DNA replication at 250 uM; settings: Betapolyomavirus macacae; summary of the method: as §1
Simian virus 40 [3] = assay: Antiviral activity against SV40 virus assessed as inhibition of DNA replication at 500 uM; settings: Betapolyomavirus macacae; summary of the method: as §1

Row | Structure (SMILES) | EC50 (A549) | EC50 (SK-OV-3) | EC50 (SK-MEL-2) | EC50 (XF498) | EC50 (HCT-15) | inhibition at 125 µM (Simian virus 40 [1]) | inhibition at 250 µM (Simian virus 40 [2]) | inhibition at 500 µM (Simian virus 40 [3])
1 | C#C/C=C\CCCCCCCCCCCCC/C=C/C(=O)CCCC/C=C\CCCCC#C[C@@H](O)C#CCCCCCC/C=C/[C@H](O)C#C [PETROTETRAYNDIOL C] | > 10 µg/mL | 4.2 µg/mL (≈ 6.28 µM) | 4.1 µg/mL (≈ 6.13 µM) | 12.7 µg/mL (≈ 19 µM) | 5.7 µg/mL (≈ 8.52 µM) | 45% | 46% | 81%
2 | C#C/C=C\CCCCCCCCCCCCC/C=C\CCCC/C=C\CCCCC#C[C@@H](O)C#CCCCCCC/C=C/[C@H](O)C#C [NOR-3S,14S-PETROCORTYNE A] | 7.3 µg/mL (≈ 11.4 µM) | 4.4 µg/mL (≈ 6.86 µM) | 3.8 µg/mL (≈ 5.93 µM) | 6.1 µg/mL (≈ 9.52 µM) | 3.5 µg/mL (≈ 5.46 µM) | 12% | 47% | 70%
